We go through one molecule from ChEMBL document CHEMBL4020830, “Design, Synthesis, and Evaluation of a Novel Series of Indole Sulfonamide Peroxisome Proliferator Activated Receptor (PPAR) α/γ/δ Triple Activators: Discovery of Lanifibranor, a New Antifibrotic Clinical Candidate” (J Med Chem, 2018).

Assay [1] addresses T1, Peroxisome proliferator-activated receptor alpha (Mus musculus, UniProt P23204).
T1 sequence (P23204 whole entry): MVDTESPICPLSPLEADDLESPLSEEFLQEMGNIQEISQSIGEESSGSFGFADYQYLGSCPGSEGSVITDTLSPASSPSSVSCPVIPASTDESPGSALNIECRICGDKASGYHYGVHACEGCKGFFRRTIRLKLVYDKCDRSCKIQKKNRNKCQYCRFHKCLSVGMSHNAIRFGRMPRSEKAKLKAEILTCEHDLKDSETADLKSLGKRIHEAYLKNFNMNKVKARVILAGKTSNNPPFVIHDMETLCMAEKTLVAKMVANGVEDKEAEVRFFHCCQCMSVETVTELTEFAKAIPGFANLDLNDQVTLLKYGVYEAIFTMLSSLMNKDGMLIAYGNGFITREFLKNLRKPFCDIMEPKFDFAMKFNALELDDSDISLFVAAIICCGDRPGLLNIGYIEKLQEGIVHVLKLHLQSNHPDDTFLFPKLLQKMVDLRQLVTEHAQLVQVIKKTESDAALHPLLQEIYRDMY
The assay is described as follows: Transactivation of mouse GAL4-fused PPARalpha LBD expressed in African green monkey COS7 cells co-expressing 5Gal4 pGL3 TK Luc after overnight incubation by luciferase reporter gene assay. In kind it is cell-based. The gist of the method: (§1)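 Cell-based Gal-4 transactivation assay in COS-7 cells transfected with PPARα, PPARδ or PPARγ ligand-binding domain. EC50 and Emax were derived, with Emax as maximum activation in percent of control. EC50s are means of at least two independent experiments performed in triplicate.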
In general terms: Reporter assays use an easily measured gene product as a stand-in for the process of interest.

The target of assay [2] is T2, Peroxisome proliferator-activated receptor delta (Mus musculus) (UniProt P35396).
T2 sequence (whole entry): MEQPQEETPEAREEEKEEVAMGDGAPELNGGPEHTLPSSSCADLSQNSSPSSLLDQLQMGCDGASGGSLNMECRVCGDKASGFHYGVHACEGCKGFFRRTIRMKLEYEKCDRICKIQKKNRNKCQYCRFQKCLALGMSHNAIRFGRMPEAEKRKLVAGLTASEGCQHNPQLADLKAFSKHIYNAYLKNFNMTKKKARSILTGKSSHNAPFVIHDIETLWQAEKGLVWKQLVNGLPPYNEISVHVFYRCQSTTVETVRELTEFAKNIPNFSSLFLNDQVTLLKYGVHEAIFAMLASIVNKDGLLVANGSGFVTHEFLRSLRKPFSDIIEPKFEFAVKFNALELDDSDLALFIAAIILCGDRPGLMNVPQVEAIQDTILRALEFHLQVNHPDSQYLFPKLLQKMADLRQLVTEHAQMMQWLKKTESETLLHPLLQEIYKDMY
The assay is described as follows: Transactivation of mouse GAL4-fused PPARdelta LBD expressed in African green monkey COS7 cells co-expressing 5Gal4 pGL3 TK Luc after overnight incubation by luciferase reporter gene assay relative to GW501516. The format is cell-based. The gist of the method:
as §1

Assay [3] deals with Mus musculus. As to the kind of experiment: Increase in plasma adiponctin level in C57Bl6/J mouse model of CCl4-induced liver fibrosis at 3 to 30 mg/kg, po qd for 3 weeks. The format is functional, organism-based. Summed up:
(§2)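 CCl4-induced liver fibrosis mice were dosed orally once daily at 3, 10 or 30 mg/kg for 3 weeks. Controls were CCl4-vehicle, vehicle oil and saline-injected groups. Liver collagen was scored by picrosirius red staining of histological sections. Plasma triglycerides and adiponectin were also measured. Analysis was one-way ANOVA with Dunnett's test.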

For assay [4], the target named is T3, Peroxisome proliferator-activated receptor alpha (Mus musculus) (UniProt P23204).
T3 sequence (whole entry): T1 sequence (P23204 whole entry)
The assay is described as follows: Transactivation of mouse GAL4-fused PPARalpha LBD expressed in African green monkey COS7 cells co-expressing 5Gal4 pGL3 TK Luc after overnight incubation by luciferase reporter gene assay relative to fenofibric acid. The format is cell-based. The gist of the method:
as §1

Assay [5] deals with T4, Peroxisome proliferator-activated receptor gamma (Homo sapiens, UniProt P37231).
T4 sequence (P37231 whole entry): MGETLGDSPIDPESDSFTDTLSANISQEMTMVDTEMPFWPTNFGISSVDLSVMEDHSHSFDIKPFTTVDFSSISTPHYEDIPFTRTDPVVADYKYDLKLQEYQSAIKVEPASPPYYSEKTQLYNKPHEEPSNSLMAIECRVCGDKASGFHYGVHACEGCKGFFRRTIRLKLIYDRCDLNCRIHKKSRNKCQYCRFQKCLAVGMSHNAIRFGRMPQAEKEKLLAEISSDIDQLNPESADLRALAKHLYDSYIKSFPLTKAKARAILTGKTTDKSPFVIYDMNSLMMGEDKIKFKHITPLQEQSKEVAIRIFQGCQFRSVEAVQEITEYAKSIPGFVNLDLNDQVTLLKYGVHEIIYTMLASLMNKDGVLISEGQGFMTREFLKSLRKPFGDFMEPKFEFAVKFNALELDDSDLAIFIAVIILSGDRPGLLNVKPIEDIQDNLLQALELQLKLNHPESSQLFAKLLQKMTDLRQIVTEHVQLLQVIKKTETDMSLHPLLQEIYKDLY

The test system of assay [6] is Mus musculus. As to the kind of experiment: Antifibrotic activity in C57Bl6/J mouse model of CCl4-induced liver fibrosis assessed as decrease in collagen deposition in liver administered po qd for 3 weeks by picrosirius red staining based assay. The format is functional, organism-based. The gist of the method:
as §2

Activity calls are given as the source filed them. The calls are words filed in the database; no cut-off is given here.

As a reminder, the EC50 is the concentration at which the effect is half-maximal. As to `O=C(O)CCCc1cc2cc(Cl)ccc2n1S(=O)(=O)c1ccc2ncsc2c1` [LANIFIBRANOR], the half-maximal effective concentration (EC50) in assay [1] is 366 nM; in assay [5], 3270 nM. In addition, the Emax in assay [2] is 131%; in assay [4] it was 72%. The result in the assay with Mus musculus [3] was Active. The Activity result in the assay with Mus musculus [6] is “Dose-dependent effect”.
